Assay outcomes: PubChem, several laboratories
eIF4E-4G inh: eIF4E/eIF4G interaction inhibition in translation initiation | P63073+Q04637 | TR-FRET eIF4E-eIF4GI(517-606) binding, 2 h | inhibition, % at 21.7 µM | hit rate 0.37% among 220,000 | AID 782;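 active = inhibition above about 30%, limit read from the data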;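 also: 0% = full FRET control wells and 100% = background wells lacking eIF4GI fragment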
Runt-SMMHC FRET: blocks binding of human RUNX1 Runt domain to CBFb-SMMHC | Q01196+Q13951 | Cerulean-Runt/Venus-CBFb-SMMHC FRET ratio 530/480, 1 h | inhibition, % at 20 µM | hit rate 0.74% among 220,000;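 active = mean inhibition across duplicate retests at 20 µM reaching about 50%, limit read from the data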;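 also: 0% = DMSO wells and 100% = wells with excess untagged CBFb-SMMHC; inhibitors lower the FRET ratio by blocking Runt binding to CBFb-SMMHC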
Target sequence (Q01196 whole entry, looked up, the tested form may be a part): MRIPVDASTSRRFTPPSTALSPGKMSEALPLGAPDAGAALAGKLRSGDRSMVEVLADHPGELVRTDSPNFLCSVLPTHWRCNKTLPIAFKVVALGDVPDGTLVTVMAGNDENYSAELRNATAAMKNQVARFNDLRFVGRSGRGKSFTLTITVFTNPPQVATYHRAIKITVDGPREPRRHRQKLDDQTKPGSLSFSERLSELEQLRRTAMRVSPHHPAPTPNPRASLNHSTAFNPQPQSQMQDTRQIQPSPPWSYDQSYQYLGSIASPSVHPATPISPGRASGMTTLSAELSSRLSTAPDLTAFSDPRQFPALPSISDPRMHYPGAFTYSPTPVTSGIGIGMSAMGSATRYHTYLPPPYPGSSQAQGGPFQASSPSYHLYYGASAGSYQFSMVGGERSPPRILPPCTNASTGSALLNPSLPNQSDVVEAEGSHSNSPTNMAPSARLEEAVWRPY
Target sequence (Q13951 whole entry, looked up, the tested form may be a part): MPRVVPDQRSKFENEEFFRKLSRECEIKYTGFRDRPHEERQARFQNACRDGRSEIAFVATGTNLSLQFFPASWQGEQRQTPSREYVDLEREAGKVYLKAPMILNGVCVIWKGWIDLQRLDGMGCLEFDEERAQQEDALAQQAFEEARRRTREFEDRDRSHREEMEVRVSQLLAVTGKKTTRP
RanGTP-Impb inh: disruptors of Ran-importin-beta complex formation – biochemical, FRET, CFP-Ran, YFP-importin-beta, homogeneous, primary screen; inhibition, % (test concentration not listed); hit rate 1.1% among 300,000; cell-free CFP-Ran/YFP-importin-beta FRET ratio;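 active = more than half of the replicate wells show a fall in the fluorescence ratio signal beyond about 16%, limit read from the data, passing the limit was not always enough; inconclusive = exactly half of the replicate wells pass the set limit; inactive = fewer than half of replicates pass the limit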;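 also: 0% = DMSO wells and 100% = Ran loaded with GDP instead of GTP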
PERK inh: human PERK inhibition, primary cell-based screen. inhibition, % at 5.6 µM. CHO PERK-DD fusion, SEAP luminescence translation reporter. hit rate 0.17% among 220,000. Q9NZJ5;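 active = inhibition above the mean inhibition of all tested compounds plus 3 SD, set separately per screening campaign, cut at about 2.9% in these data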;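 also: PERK kinase domain activated by AP20187 dimerizer at 100 nM; 0% = DMSO with dimerizer and 100% = rapamycin at 8.4 µM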
Runt-CBFb FRET: Runt domain-CBFb interaction inhibition. inhibition, % at 20 µM. Cerulean-Runt/Venus-CBFb FRET ratio 530/480, 1 h. hit rate 0.46% among 220,000. Q01196+Q13951;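 active = inhibition over about 50% at 20 µM in the single-dose screen, limit read from the data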;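 also: 0% = DMSO wells and 100% = excess unlabeled CBFb competitor control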
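Buffer or medium: Tris pH 7.5 buffer with BSA. Assay system: Cerulean-labeled Runt domain protein. Amount: each fluorescent fusion protein 100 nM. Read-out basis: loss of energy transfer signal. Incubation: 1 h compound exposure, room temperature. Probe or stimulus: Venus-CBFb binding partner, 100 nM. Detection: FRET, excitation 422 nm, emission at 530 and 480 nm.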
Hck-Nef inh: human Hck-Nef kinase inhibition | AID 463187 | hit rate 0.68% among 220,000 | inhibition, % at 20 µM | Recombinant Hck-YEEI plus Nef, Z-Lyte FRET kinase assay | P08631;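 active = Hck-Nef kinase inhibition above about 50%, limit read from the data; inactive = inhibition below that limit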;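 also: 0% = DMSO with Hck plus Nef and 100% = Hck alone without Nef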
* hit, by the source's call; ? = inconclusive; . = no result given; [ ] = another dose, or the depositor's remark. The list is not random: actives were taken first. Their share in the collection is about 2.2%.

SMILES	eIF4E-4G inh	Runt-SMMHC FRET	RanGTP-Impb inh	PERK inh	Runt-CBFb FRET	Hck-Nef inh
CCN1C=C(C(=O)OC)C(c2cccc(C)c2)C(C(=O)OC)=C1	2	61*	4	1	49	66*
N=c1oc2ccccc2cc1-c1nc(-c2ccccc2)cs1	6	-160	44*	0	-60	-1
COc1ccccc1C(=O)COC(=O)c1cc(=O)[nH]c2ccccc12	.	.	3	.	.	.
CCCOC(=O)c1ccc(NC(=O)c2c(Cl)ccc(Cl)c2OC)cc1	-9	6	31*	-1	2	1
COc1cc(Nc2nc(-c3ccccc3)c3cc(C)ccc3n2)cc(OC)c1OC	-3	-13	1	-1	-7	0
CN1CCc2c(sc(NC(=O)c3cc(Cl)sc3Cl)c2C(N)=O)C1	.	.	147*	.	.	.
CCCn1nc(NC(=O)c2ccco2)c2cc3ccc(C)cc3nc21	.	48	57*	.	24	.
CN(C)Cc1c(O)ccc2c(-c3ccccc3)cc(=O)oc12	2	-49	4	0	-17	6
COc1cc(C(=O)NCCCNC(=O)c2cc(OC)c(OC)c(OC)c2)cc(OC)c1OC	.	.	3	.	.	.
Cc1ccc(C(=O)COC(=O)c2cc(=O)[nH]c3ccccc23)cc1C	10	-3	37*	0	0	41
CN(C)c1ccc(N=c2sc3ccccc3n2C)cc1	38*[fluorescence artefact?]	11	-2	-1	12	-24
Cc1ccc(C(=O)NC(=O)CSc2nncn2C)cc1	.	.	-6	.	.	.
Cc1ccc2oc(=O)c3cc(C(=O)NCCN4CCN(C)CC4)sc3c2c1	1	0	27*	0	2	4
COc1ccc(C(=O)c2sc3nc(-c4ccc(OC)cc4)ccc3c2N)cc1	9	-3	23*	1	-6	0
CCOc1cc(C2NC(=S)NC(C)=C2C(=O)Nc2ccc(OC)cc2)ccc1O (stereo not drawn)	-2	-3	3	3.4*	1	6
O=C(N/N=C/c1sc(N2CCOCC2)nc1-c1ccccc1)c1ccccc1O	10	13	6	-1	0	7
COc1ccc(-n2c(SCC(=O)Nc3sc4c(c3C#N)CCCC4)nnc2-c2ccccc2OC)cc1	0	-3	1	-1	-4	6
COc1ccc(CN2C=C3C(=O)C(C)(OC(=O)CCc4ccccc4)C(=O)C=C3C=C2c2ccc(C#N)cc2)cc1 (stereo not drawn)	-12	1	0	.	6	30
CCN1CCN(CCNC(=O)c2ccc3c(c2)N(Cc2ccc(F)cc2)C(=O)/C(=C/c2ccccc2)S3)CC1	37*	2	10	0	-1	33
Cc1ccc(S(=O)(=O)c2cc3c(=O)n4cccc(C)c4nc3n(Cc3ccncc3)c2=N)cc1	.	.	112*	.	.	.
NS(=O)(=O)c1ccc(NC(=O)c2ccc3c(c2)CCCC3)cc1	.	.	5	.	.	.
O=C(O)c1ccc(-c2ccc(/C=C3\NC(=O)N(Cc4ccc(Cl)cc4)C3=O)o2)cc1	33*	84*	.	1	98*	18
O=C(c1ccccc1)c1c[nH]c2ccccc12	.	.	-1	.	.	.
O=C1c2ccncc2C(=O)N1c1cccc(Cl)c1	-1	2	1	4.0*	1	22
CCOc1ccc(NC(=O)C2CC(=O)NC(N3CCc4ccccc43)=N2)cc1 (stereo not drawn)	-2	4	-1	0	1	2
SMILES	eIF4E-4G inh	Runt-SMMHC FRET	RanGTP-Impb inh	PERK inh	Runt-CBFb FRET	Hck-Nef inh
Cc1ccc(-c2ccc(SCC(=O)N3CCc4ccccc43)nn2)cc1	5	-7	-4	1	0	2
Cc1cc(C)c2c(N)c3cccc(C)c3nc2n1	3	79*	126*	1	5	5
O=C(Nc1ccc(S(=O)(=O)Nc2nccs2)cc1)c1c(F)c(F)c(F)c(F)c1F	.	.	0	.	.	.
CC1CCCCN1CCCNc1ccc(C(CC(N)=O)NC(=O)Cc2cccc3ccccc23)cc1[N+](=O)[O-] (stereo not drawn)	.	.	30*	.	.	.
CCCCN(CCCNC(=O)c1ccc(CS(=O)(=O)c2ccc(OC)cc2)o1)Cc1ccccc1	.	.	3	.	.	.
COc1ccc(OCC(N)=O)cc1	0	-2	3	2	0	0
COc1ccc(Nc2nnc(C)c(=O)[nH]2)c(OC)c1	5	-1	-4	4.2*	0	25
Cc1cccn2c(=O)c3cc(C#N)c(=O)n(Cc4cccnc4)c3nc12	.	41	.	.	79*	.
CC(C)(C)OC(=O)N1CCCC1C(=O)N1CCCC1C(=O)N1CCCC1C(=O)O (stereo not drawn)	2	0	3	2	0	1
O=C(Nc1cccc(Cl)c1)N1CCSc2cc(Cl)ccc21	1	0	6	1	0	0
N=c1oc2ccc3ccccc3c2cc1-c1nc(-c2ccccc2)cs1	5	29	73*	1	22	2
Cc1cccc(-n2cnc(C(=O)O)c2)n1	5	2	5	1	-1	20
CC1(OC(=O)C2CCCC2)C(=O)C=C2C=C(c3ccsc3)N(CCN3CCOCC3)C=C2C1=O (stereo not drawn)	-3	21	2	.	2	19
CCOC(=O)c1c(NC(=S)Nc2ccccc2)sc2c1CCN(CC)C2	-6	152*	62*	-1	61*	4
O=c1cc(N2CCC3(CC2)OCCO3)[nH]c(=O)n1-c1ccc(Cl)cc1	7	32	12	0	11	-1
CCn1c(=N)c(C(=O)NCc2cccnc2)cc2c(=O)n3cccc(C)c3nc21	.	61*	.	.	18	.
C1=CC2CC1CC2CN1CCN(c2ccccc2)CC1 (stereo not drawn)	0	-2	-1	1	0	-4
COc1ccc(N2CCN(S(=O)(=O)c3c(C)n(C)c(=O)n(C)c3=O)CC2)cc1	.	.	0	.	.	.
Cc1cc(S(=O)(=O)N2CCN(c3ccccc3F)CC2)ccc1-n1cnnn1	.	.	-3	.	.	.
CCCc1cc(=O)oc2c(CN3CCN(C)CC3)c(O)ccc12	.	.	7	.	.	.
COc1cc(/C=C(\C#N)c2nc3ccccc3[nH]2)c([N+](=O)[O-])cc1OCc1ccccc1	-1	83*	9	-1	38	0
CC1(C)CC(NNCCC#N)=CC(=[N+]2CCCC2)C1	5	2	19*	-1	3	-7
C=CCNC(=O)c1onc(CSc2ccc(F)c(F)c2)c1C(=O)O	4	-6	2	3.1*	-1	0
O=C(NCCO)Nc1ccc2nc(-c3ccco3)c(-c3ccco3)nc2c1	62*	-176	.	0	-239	28
O=C(Nc1ccc(S(=O)(=O)Nc2ncccn2)cc1)c1ccc2ncsc2c1	51*	-2	2	2.9*	3	-1
CCC(=O)N(CCc1ccccc1)Cc1cc2cc(OC)ccc2[nH]c1=O	3	-1	2	-2	0	10
CCCCCCNc1c([N+](=O)[O-])c(=O)sc2ccccc12	-7	-4	147*	1	0	-4
Cc1ccc(CNc2nc(N)c([N+](=O)[O-])c(Nc3ccc(F)cc3)n2)cc1	-8	4	19*	1	0	0
